According to ChEMBL document CHEMBL1921722, “In vitro and in vivo evaluation of select kahalalide F analogs with antitumor and antifungal activities” (Bioorg Med Chem, 2011):
Converted amounts (≈) assume the structure as drawn. The source made the active and inactive calls. The rule behind the calls is not given here.

Tests used:
OVCAR-5 = assay: Cytotoxicity against human OVCAR5 cells assessed as cell growth at 8 nM by sulforhodamine B assay relative to control; format: functional; conditions: read-out: Activity
Pseudomonas aeruginosa = assay: Antimicrobial activity against Pseudomonas aeruginosa ATCC 27853 by CLSI method; format: functional, organism-based
COLO 205 [1] = assay: Cytotoxicity against human COLO205 cells assessed as cell growth at 80 nM by sulforhodamine B assay relative to control; format: functional; conditions: read-out: Activity
Outline: (§1)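 Run at NCI in the DTP 60-cell-line human tumor panel by standard procedure. Compounds were first screened at a single concentration, then tested at five tenfold-spaced concentrations. GI50 is the concentration reducing treated-cell growth to half that of untreated controls; TGI is the concentration completely halting growth.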

K562 = assay: Cytotoxicity against human K562 cells assessed as cell growth at 8 nM by sulforhodamine B assay relative to control; format: functional; conditions: read-out: Activity
SNB-75 = assay: Cytotoxicity against human SNB75 cells assessed as cell growth at 80 nM by sulforhodamine B assay relative to control; format: functional; conditions: read-out: Activity
SK-MEL-2 [2] = assay: Cytotoxicity against human SK-MEL-2 cells by sulforhodamine B assay; format: functional
Outline: (§2)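 NCI Developmental Therapeutics Program 60-cell-line human tumor panel screen, run at NCI. A single-concentration pre-screen was followed by a five-concentration dose-response in 10-fold steps. GI50 is the concentration that reduces growth of treated cells to half that of untreated control cells. TGI is the concentration that completely halts growth.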

SF-268 = assay: Cytotoxicity against human SF268 cells assessed as cell growth at 8 nM by sulforhodamine B assay relative to control; format: functional; conditions: read-out: Activity
T47D = assay: Cytotoxicity against human T47D cells assessed as cell growth at 800 nM by sulforhodamine B assay relative to control; format: functional; conditions: read-out: Activity
SW-620 = assay: Cytotoxicity against human SW620 cells assessed as cell growth at 800 nM by sulforhodamine B assay relative to control; format: functional; conditions: read-out: Activity
OVCAR-4 [3] = assay: Cytotoxicity against human OVCAR4 cells assessed as cell growth at 80 nM by sulforhodamine B assay relative to control; format: functional; conditions: read-out: Activity
A549 [4] = assay: Cytotoxicity against human A549 cells assessed as cell growth at 800 nM by sulforhodamine B assay relative to control; format: functional; conditions: read-out: Activity; outline: as §1
COLO 205 [5] = assay: Cytotoxicity against human COLO205 cells by sulforhodamine B assay; format: functional; outline: as §1
TK-10 = assay: Cytotoxicity against human TK10 cells by sulforhodamine B assay; format: functional; outline: as §2
HCT-116 = assay: Cytotoxicity against human HCT116 cells assessed as cell growth at 800 nM by sulforhodamine B assay relative to control; format: functional; conditions: read-out: Activity
786-0 [6] = assay: Cytotoxicity against human 786-0 cells assessed as cell growth at 80 uM by sulforhodamine B assay relative to control; format: functional; conditions: read-out: Activity; outline: as §1
HOP-62 = assay: Cytotoxicity against human HOP62 cells assessed as cell growth at 80 uM by sulforhodamine B assay relative to control; format: functional; conditions: read-out: Activity
MDA-MB-435 = assay: Cytotoxicity against human MDA-MB-435 cells assessed as cell growth at 800 nM by sulforhodamine B assay relative to control; format: functional; conditions: read-out: Activity
A549 [7] = assay: Cytotoxicity against human A549 cells assessed as cell growth at 8 nM by sulforhodamine B assay relative to control; format: functional; conditions: read-out: Activity; outline: as §1
OVCAR-4 [8] = assay: Cytotoxicity against human OVCAR4 cells assessed as cell growth at 800 nM by sulforhodamine B assay relative to control; format: functional; conditions: read-out: Activity
786-0 [9] = assay: Cytotoxicity against human 786-0 cells assessed as cell growth at 8 nM by sulforhodamine B assay relative to control; format: functional; conditions: read-out: Activity; outline: as §1
SF-539 = assay: Cytotoxicity against human SF539 cells assessed as cell growth at 8 nM by sulforhodamine B assay relative to control; format: functional; conditions: read-out: Activity
Hs-578T = assay: Cytotoxicity against human Hs578T cells assessed as cell growth at 8 nM by sulforhodamine B assay relative to control; format: functional; conditions: read-out: Activity
UACC-62 = assay: Cytotoxicity against human UACC62 cells by sulforhodamine B assay; format: functional; outline: as §2
OVCAR-3 = assay: Cytotoxicity against human OVCAR3 cells assessed as cell growth at 80 uM by sulforhodamine B assay relative to control; format: functional; conditions: read-out: Activity
SK-MEL-2 [10] = assay: Cytotoxicity against human SK-MEL-2 cells assessed as cell growth at 80 nM by sulforhodamine B assay relative to control; format: functional; conditions: read-out: Activity
UACC-257 [11] = assay: Cytotoxicity against human UACC257 cells assessed as cell growth at 8 nM by sulforhodamine B assay relative to control; format: functional; conditions: read-out: Activity
SN12C = assay: Cytotoxicity against human SN12C cells assessed as cell growth at 8 uM by sulforhodamine B assay relative to control; format: functional; conditions: read-out: Activity
NCI-H322M = assay: Cytotoxicity against human NCI-H322M cells by sulforhodamine B assay; format: functional; outline: as §2
HCT-15 = assay: Cytotoxicity against human HCT15 cells assessed as cell growth at 8 uM by sulforhodamine B assay relative to control; format: functional; conditions: read-out: Activity
IGROV-1 = assay: Cytotoxicity against human IGROV1 cells assessed as cell growth at 8 nM by sulforhodamine B assay relative to control; format: functional; conditions: read-out: Activity
SF-295 [12] = assay: Cytotoxicity against human SF295 cells assessed as cell growth at 8 uM by sulforhodamine B assay relative to control; format: functional; conditions: read-out: Activity
ACHN = assay: Cytotoxicity against human ACHN cells assessed as cell growth at 8 uM by sulforhodamine B assay relative to control; format: functional; conditions: read-out: Activity; outline: as §1
NCI-H23 = assay: Cytotoxicity against human NCI-H23 cells assessed as cell growth at 8 uM by sulforhodamine B assay relative to control; format: functional; conditions: read-out: Activity
UACC-257 [13] = assay: Cytotoxicity against human UACC257 cells assessed as cell growth at 80 nM by sulforhodamine B assay relative to control; format: functional; conditions: read-out: Activity
NCI/ADR-RES = assay: Cytotoxicity against human NCI/ADR-RES cells assessed as cell growth at 800 nM by sulforhodamine B assay relative to control; format: functional; conditions: read-out: Activity
Candida albicans = assay: Antimicrobial activity against Candida albicans ATCC 90028 by CLSI method; format: functional, organism-based
SF-295 [14] = assay: Cytotoxicity against human SF295 cells assessed as cell growth at 8 nM by sulforhodamine B assay relative to control; format: functional; conditions: read-out: Activity
SK-OV-3 = assay: Cytotoxicity against human SKOV3 cells assessed as cell growth at 8 nM by sulforhodamine B assay relative to control; format: functional; conditions: read-out: Activity
HT-29 = assay: Cytotoxicity against human HT-29 cells assessed as cell growth at 80 uM by sulforhodamine B assay relative to control; format: functional; conditions: read-out: Activity
LOX IMVI = assay: Cytotoxicity against human LOXIMVI cells assessed as cell growth at 80 nM by sulforhodamine B assay relative to control; format: functional; conditions: read-out: Activity
M14 = assay: Cytotoxicity against human M14 cells assessed as cell growth at 80 nM by sulforhodamine B assay relative to control; format: functional; conditions: read-out: Activity
NCI-H226 = assay: Cytotoxicity against human NCI-H226 cells assessed as cell growth at 80 nM by sulforhodamine B assay relative to control; format: functional; conditions: read-out: Activity

C/C=C1\NC(=O)[C@H](Cc2ccccc2)NC(=O)[C@@H](C(C)C)NC(=O)[C@@H]([C@@H](C)CC)NC(=O)[C@H](NC(=O)[C@H](NC(=O)[C@H](CCCNCc2ccc(F)c(C)c2)NC(=O)[C@H]2CCCN2C(=O)[C@H](NC(=O)[C@@H](NC(=O)[C@@H](NC(=O)[C@H](NC(=O)CCCC(C)C)C(C)C)[C@@H](C)O)C(C)C)C(C)C)[C@@H](C)CC)[C@@H](C)OC(=O)[C@H](C(C)C)NC1=O
growth at 0.008 µM (OVCAR-5): 107%
Activity (Pseudomonas aeruginosa): inactive
growth at 0.08 µM (COLO 205 [1]): 90%
growth at 0.008 µM (K562): 101%
growth at 0.08 µM (SNB-75): 115%
GI50 (SK-MEL-2 [2]): 1410 nM
TGI (SK-MEL-2 [2]; read-out: pTGI (converted)): 2690 nM
growth at 0.008 µM (SF-268): 97%
growth at 0.8 µM (T47D): -50%
growth at 0.8 µM (SW-620): 40%
growth at 0.08 µM (OVCAR-4 [3]): 104%
growth at 0.8 µM (A549 [4]): -40%
GI50 (COLO 205 [5]; read-out: GI50): 135 nM
GI50 (COLO 205 [5]; read-out: pGI50 (converted)): 135 nM
GI50 (TK-10): 1480 nM
TGI (TK-10; read-out: pTGI (converted)): 2880 nM
growth at 0.8 µM (HCT-116): 104%
growth at 80 µM (786-0 [6]): -98%
growth at 80 µM (HOP-62): -85%
growth at 0.8 µM (MDA-MB-435): 83%
growth at 0.008 µM (A549 [7]): 100%
growth at 0.8 µM (OVCAR-4 [8]): 7%
growth at 0.008 µM (786-0 [9]): 103%
growth at 0.008 µM (SF-539): 105%
growth at 0.008 µM (Hs-578T): 102%
GI50 (UACC-62): 1260 nM
LC50 (UACC-62): 4170 nM
TGI (UACC-62; read-out: pTGI (converted)): 2290 nM
growth at 80 µM (OVCAR-3): -90%
growth at 0.08 µM (SK-MEL-2 [10]): 101%
growth at 0.008 µM (UACC-257 [11]): 102%
growth at 8 µM (SN12C): -81%
LC50 (NCI-H322M): 457 nM
GI50 (NCI-H322M; read-out: GI50): 131 nM
TGI (NCI-H322M; read-out: TGI): 244 nM
GI50 (NCI-H322M; read-out: pGI50 (converted)): 132 nM
TGI (NCI-H322M; read-out: pTGI (converted)): 245 nM
growth at 8 µM (HCT-15): -92%
growth at 0.008 µM (IGROV-1): 104%
growth at 8 µM (SF-295 [12]): -89%
growth at 8 µM (ACHN): -97%
growth at 8 µM (NCI-H23): -77%
growth at 0.08 µM (UACC-257 [13]): 101%
growth at 0.8 µM (NCI/ADR-RES): 91%
IC50 (Candida albicans): 3640 nM
MFC (Candida albicans): 20 µM (≈ 32 µg/mL)
MIC (Candida albicans): 10 µM (≈ 16 µg/mL)
growth at 0.008 µM (SF-295 [14]): 99%
growth at 0.008 µM (SK-OV-3): 102%
growth at 80 µM (HT-29): 21%
growth at 0.08 µM (LOX IMVI): 94%
growth at 0.08 µM (M14): 99%
growth at 0.08 µM (NCI-H226): 109%
